In ChEMBL document CHEMBL3044702, “Synthesis and insecticidal activities of novel N-sulfenyl-N'-tert-butyl-N,N'-diacylhydrazines. 3. N-(alkyldithio), n-(aminothio), and N,N-dithio derivatives” (2008):
≈ marks a conversion by molar mass, not a printed value.

What was measured:
Type in all cases: functional
[1] = system: Mythimna separata; experiment: Larvicidal activity against fourth-instar larval stage of Mythimna separata (Oriental armyworm) in compound-pretreated corn leaves assessed as mortality at 2.5 mg/kg at 25 +/-1 degC measured after 4 days
Method in brief: (§1)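 Insects were reared in the laboratory and tested at 25 ± 1 °C, with repeats as statistics required. Larvae were scored dead or alive. Mortality was corrected by Abbott's formula and expressed on a 0–100 scale, where 0 is no activity and 100 is total kill.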

[2] = system: Mythimna separata; experiment: Larvicidal activity against fourth-instar larval stage of Mythimna separata (Oriental armyworm) in compound-pretreated corn leaves assessed as mortality at 10 mg/kg at 25 +/-1 degC measured after 4 days; method in brief: as §1
[3] = system: Mythimna separata; experiment: Larvicidal activity against fourth-instar larval stage of Mythimna separata (Oriental armyworm) in compound-pretreated corn leaves assessed as mortality at 200 mg/kg at 25 +/-1 degC measured after 4 days; method in brief: as §1
[4] = system: Mythimna separata; experiment: Larvicidal activity against fourth-instar larval stage of Mythimna separata (Oriental armyworm) in compound-pretreated corn leaves assessed as mortality at 100 mg/kg at 25 +/-1 degC measured after 4 days; method in brief: as §1
[5] = system: Mythimna separata; experiment: Larvicidal activity against fourth-instar larval stage of Mythimna separata (Oriental armyworm) in compound-pretreated corn leaves assessed as mortality at 50 mg/kg at 25 +/-1 degC measured after 4 days; method in brief: as §1
[6] = system: Mythimna separata; experiment: Larvicidal activity against fourth-instar larval stage of Mythimna separata (Oriental armyworm) in compound-pretreated corn leaves assessed as mortality at 25 mg/kg at 25 +/-1 degC measured after 4 days; method in brief: as §1
[7] = system: Mythimna separata; experiment: Larvicidal activity against fourth-instar larval stage of Mythimna separata (Oriental armyworm) in compound-pretreated corn leaves assessed as mortality at 5 mg/kg at 25 +/-1 degC measured after 4 days; method in brief: as §1
[8] = system: Mythimna separata; experiment: Larvicidal activity against fourth-instar larval stage of Mythimna separata (Oriental armyworm) in compound-pretreated corn leaves assessed as mortality at 40 mg/kg at 25 +/-1 degC measured after 4 days; method in brief: as §1
[9] = system: Mythimna separata; experiment: Larvicidal activity against fourth-instar larval stage of Mythimna separata (Oriental armyworm) in compound-pretreated corn leaves assessed as mortality at 20 mg/kg at 25 +/-1 degC measured after 4 days; method in brief: as §1
[10] = system: Mythimna separata; experiment: Larvicidal activity against fourth-instar larval stage of Mythimna separata (Oriental armyworm) in compound-pretreated corn leaves assessed as mortality at 30 mg/kg at 25 +/-1 degC measured after 4 days; method in brief: as §1
[11] = system: Plutella xylostella; experiment: Toxic ratio of RH-5992 LC50 to compound LC50 for second-instar larval stage of Plutella xylostella (diamondback moth) measured after 6 days by leaf-dip method
Method in brief: (§2)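 Leaf-dip assay on laboratory-reared diamondback moth larvae at 25 ± 1 °C. Fresh cabbage leaf disks 1.8 cm across were dipped in test solution for 15 s. Larvae were scored dead or alive, and mortality was corrected by Abbott's formula. Mortality-regression data were put through Finney probit analysis to give LC50 for the test compounds and the parent reference.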

[12] = system: Plutella xylostella; experiment: Larvicidal activity against second-instar larval stage of Plutella xylostella (diamondback moth) in cabbage leaves assessed as mortality at 25 +/-1 degC treated for 15 secs before larval infestation measured after 6 days by leaf-dip method; conditions: 144 h; method in brief: as §2

Row | Compound | mortality at 2.5 mg/kg [1] [%] | mortality at 10 mg/kg [2] [%] | mortality at 200 mg/kg [3] [%] | mortality at 100 mg/kg [4] [%] | mortality at 50 mg/kg [5] [%] | mortality at 25 mg/kg [6] [%] | mortality at 5 mg/kg [7] [%] | mortality at 40 mg/kg [8] [%] | mortality at 20 mg/kg [9] [%] | mortality at 30 mg/kg [10] [%] | RatioLC50 [11] | LC50 [12] [µg/mL]
1 | CCc1ccc(CN(SNc2ccc(C)cc2)N(C(=O)c2cc(C)cc(C)c2)C(C)(C)C)cc1 | 100 |  |  |  |  |  |  |  |  |  |  | 
2 | Cc1cc(C)cc(C(=O)N(NC(=O)c2ccccc2)C(C)(C)C)c1 |  | 10 | 100 | 100 | 80 |  |  |  |  |  |  | 
3 | CCCSSN(C(=O)c1ccccc1)N(C(=O)c1ccccc1)C(C)(C)C |  | 0 |  |  | 100 | 90 |  |  |  |  |  | 
4 | CCCCSSN(C(=O)c1ccccc1)N(C(=O)c1ccccc1)C(C)(C)C |  | 0 |  |  | 100 | 90 |  |  |  |  |  | 
5 | CCCSSN(C(=O)c1ccc2c(c1C)OC(C)C2)N(C(=O)c1cc(C)cc(C)c1)C(C)(C)C (stereo not drawn) | 100 | 100 |  |  |  | 100 | 100 |  |  |  |  | 
6 | CCCCSSN(C(=O)c1ccc2c(c1C)OC(C)C2)N(C(=O)c1cc(C)cc(C)c1)C(C)(C)C (stereo not drawn) | 80 | 100 |  |  |  | 100 | 100 |  |  |  |  | 
7 | CCCSSN(C(=O)c1cccc(OC)c1C)N(C(=O)c1cc(C)cc(C)c1)C(C)(C)C | 100 | 100 |  |  |  | 100 | 100 |  |  |  |  | 
8 | CCCCSSN(C(=O)c1cccc(OC)c1C)N(C(=O)c1cc(C)cc(C)c1)C(C)(C)C | 100 | 100 |  |  |  | 100 | 100 |  |  |  |  | 
9 | CCCSSN(C(=O)c1ccc(Cl)cc1)N(C(=O)c1ccccc1)C(C)(C)C | 0 | 80 |  |  |  | 100 | 20 |  |  |  |  | 
10 | CCCCSSN(C(=O)c1ccc(Cl)cc1)N(C(=O)c1ccccc1)C(C)(C)C | 0 | 90 |  |  |  | 100 | 30 |  |  |  |  | 
11 | CCc1ccc(CN(SNc2ccc(Cl)cc2)N(C(=O)c2cc(C)cc(C)c2)C(C)(C)C)cc1 | 0 | 90 |  |  |  | 100 | 80 |  |  |  |  | 
12 | CCOC(=O)CCN(Cc1ccccc1)SN(Cc1ccc(CC)cc1)N(C(=O)c1cc(C)cc(C)c1)C(C)(C)C | 100 |  |  |  |  |  |  |  |  |  |  | 
13 | CC(C)(C)N(C(=O)c1ccccc1)N(SSN(C(=O)c1ccccc1)N(C(=O)c1ccccc1)C(C)(C)C)C(=O)c1ccccc1 |  | 5 | 95 | 85 | 60 |  |  |  |  |  |  | 
14 | CCc1ccc(C(=O)N(SSN(C(=O)c2ccc(CC)cc2)N(C(=O)c2cc(C)cc(C)c2)C(C)(C)C)N(C(=O)c2cc(C)cc(C)c2)C(C)(C)C)cc1 |  | 10 | 100 | 100 | 100 |  |  | 100 | 95 | 100 |  | 
15 | CC(C)(C)N(C(=O)c1ccccc1)N(SSN(C(=O)c1ccc(Cl)cc1)N(C(=O)c1ccccc1)C(C)(C)C)C(=O)c1ccc(Cl)cc1 |  | 10 |  | 100 | 100 |  |  | 100 | 75 | 85 |  | 
16 | Cc1cccc(C(=O)N(N(SSN(C(=O)c2ccc(Cl)cc2)N(C(=O)c2cccc(C)c2)C(C)(C)C)C(=O)c2ccc(Cl)cc2)C(C)(C)C)c1 |  | 0 | 100 | 100 | 100 |  |  |  |  |  |  | 
17 | Cc1cc(C)cc(C(=O)N(N(SSN(C(=O)c2ccccc2)N(C(=O)c2cc(C)cc(C)c2)C(C)(C)C)C(=O)c2ccccc2)C(C)(C)C)c1 |  | 0 | 100 | 70 | 10 |  |  |  |  |  |  | 
18 | Cc1cccc(C(=O)N(N(SSN(C(=O)c2ccccc2)N(C(=O)c2cccc(C)c2)C(C)(C)C)C(=O)c2ccccc2)C(C)(C)C)c1 |  | 0 | 100 | 50 | 10 |  |  |  |  |  |  | 
19 | Cc1cc(C)cc(C(=O)N(N(SSN(C(=O)c2ccc(Cl)cc2)N(C(=O)c2cc(C)cc(C)c2)C(C)(C)C)C(=O)c2ccc(Cl)cc2)C(C)(C)C)c1 |  | 0 | 100 | 90 | 60 |  |  |  |  |  |  | 
20 | Cc1cccc(C(=O)N(NC(=O)c2ccc(Cl)cc2)C(C)(C)C)c1 |  | 0 | 100 | 100 | 90 |  |  |  |  |  |  | 
21 | Cc1cccc(C(=O)N(NC(=O)c2ccccc2)C(C)(C)C)c1 |  | 0 | 100 | 50 | 30 |  |  |  |  |  |  | 
22 | Cc1cc(C)cc(C(=O)N(NC(=O)c2ccc(Cl)cc2)C(C)(C)C)c1 |  | 30 | 100 | 100 | 100 |  |  | 100 | 50 |  |  | 
23 | CCCSSN(C(=O)c1ccc(CC)cc1)N(C(=O)c1cc(C)cc(C)c1)C(C)(C)C | 100 | 100 |  |  |  |  | 100 |  |  |  |  | 
24 | CCCCSSN(C(=O)c1ccc(CC)cc1)N(C(=O)c1cc(C)cc(C)c1)C(C)(C)C | 90 | 100 |  |  |  |  | 100 |  |  |  |  | 
25 | Cc1cc(C)cc(C(=O)N(NC(=O)c2ccc3c(c2C)OC(C)C3)C(C)(C)C)c1 (stereo not drawn) [FUXIAN] | 90 |  |  |  |  |  | 100 |  |  |  |  | 
26 | CC(C)(C)N(NC(=O)c1ccc(Cl)cc1)C(=O)c1ccccc1 [HALOFENOZIDE] | 10 | 0 | 100 | 100 | 100 |  | 70 | 100 | 85 | 95 |  | 
27 | CC(C)(C)N(NC(=O)c1ccccc1)C(=O)c1ccccc1 [RH-5849] |  | 0 |  |  | 95 | 70 |  |  |  |  |  | 
28 | CCc1ccc(C(=O)NN(C(=O)c2cc(C)cc(C)c2)C(C)(C)C)cc1 [TEBUFENOZIDE] | 55 | 75 | 100 | 100 | 100 |  | 95 | 100 | 100 | 100 | 1 | 56.9 (≈ 161 µM)
